Results published in ChEMBL document CHEMBL1149338, “Synthesis and in vitro evaluation of salvinorin A analogues: effect of configuration at C(2) and substitution at C(18)” (Bioorg Med Chem Lett, 2006).

Key:
[1] = biological target: T1, Kappa-type opioid receptor (Homo sapiens, UniProt P41145); test: Enhancement of [35S]GTP-gamma-S binding to human KOR expressed in CHO cells relative to U50,488H; type: functional, cell-based
[2] = biological target: T1, Kappa-type opioid receptor; test: Enhancement of [35S]GTP-gamma-S binding to human KOR expressed in CHO cells; type: functional, cell-based
[3] = biological target: T1, Kappa-type opioid receptor; test: Inhibition of [3H]diprenorphine binding to human KOR expressed in CHO cells; type: cell-based
In short: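 Affinity: membranes from CHO cells stably transfected with human κ-opioid receptor; competitive inhibition of [3H]diprenorphine binding; Ki values; mean of at least three independent experiments, each in duplicate.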

[4] = biological target: T1, Kappa-type opioid receptor; test: Enhancement of [35S]GTP-gamma-S binding to human KOR expressed in CHO cells relative to U50,488H at 10 uM; type: functional, cell-based

T1 sequence (P41145 whole entry): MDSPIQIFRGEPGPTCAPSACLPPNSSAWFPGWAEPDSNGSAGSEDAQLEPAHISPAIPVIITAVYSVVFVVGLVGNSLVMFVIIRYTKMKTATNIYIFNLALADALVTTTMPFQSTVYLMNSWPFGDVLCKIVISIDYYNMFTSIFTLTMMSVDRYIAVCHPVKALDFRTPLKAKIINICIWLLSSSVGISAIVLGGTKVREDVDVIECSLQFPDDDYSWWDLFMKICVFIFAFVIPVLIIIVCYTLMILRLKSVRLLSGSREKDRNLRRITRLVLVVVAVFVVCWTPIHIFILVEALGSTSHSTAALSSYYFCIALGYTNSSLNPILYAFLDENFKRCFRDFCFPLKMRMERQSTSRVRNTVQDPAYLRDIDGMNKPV

Row | SMILES | Efficacy [1] | EC50 [2] | Ki [3] | Efficacy [4]
1 | COC(=O)[C@@H]1C[C@@H](N(C)C(C)=O)C(=O)[C@H]2[C@@]1(C)CC[C@H]1C(=O)O[C@H](c3ccoc3)C[C@]21C | 106% | – | – | –
2 | COC(=O)[C@@H]1C[C@H](NC(C)=O)C(=O)[C@H]2[C@@]1(C)CC[C@H]1C(=O)O[C@H](c3ccoc3)C[C@]21C | – | 0.188 µM | 0.149 µM | –
3 | COC(=O)[C@@H]1C[C@H](N(C)C(C)=O)C(=O)[C@H]2[C@@]1(C)CC[C@H]1C(=O)O[C@H](c3ccoc3)C[C@]21C | 103% | 0.0024 µM | 0.0032 µM | –
4 | CCNC(=O)[C@@H]1C[C@H](OC(C)=O)C(=O)[C@H]2[C@@]1(C)CC[C@H]1C(=O)O[C@H](c3ccoc3)C[C@]21C | – | – | > 10 µM | –
5 | COC(=O)[C@@H]1C[C@@H](NC(C)=O)C(=O)[C@H]2[C@@]1(C)CC[C@H]1C(=O)O[C@H](c3ccoc3)C[C@]21C | – | 0.339 µM | 0.332 µM | –
6 | COC[C@@H]1C[C@H](OC(C)=O)C(=O)[C@@H]2C3(C)C[C@@H](c4ccoc4)OC[C@H]3C(=O)C[C@@]12C (stereo partly drawn) | – | – | 0.769 µM | 70%
7 | CCC(=O)N[C@@H]1C[C@@H](C(=O)OC)[C@]2(C)CC[C@H]3C(=O)O[C@H](c4ccoc4)C[C@]3(C)[C@H]2C1=O | 102% | 0.718 µM | 0.117 µM | –
8 | CCNC[C@@H]1C[C@H](OC(C)=O)C(=O)[C@@H]2C3(C)C[C@@H](c4ccoc4)OC[C@H]3C(=O)C[C@@]12C (stereo partly drawn) | – | – | > 10 µM | –
9 | CCN(C(C)=O)[C@H]1C[C@@H](C(=O)OC)[C@]2(C)CC[C@H]3C(=O)O[C@H](c4ccoc4)C[C@]3(C)[C@H]2C1=O | 104% | 0.0252 µM | 0.0276 µM | –
10 | CN[C@H]1C[C@@H](C(=O)OC)[C@]2(C)CC[C@H]3C(=O)O[C@H](c4ccoc4)C[C@]3(C)[C@H]2C1=O | 82% | 0.825 µM | 0.328 µM | –
11 | CCC(=O)N(C)[C@H]1C[C@@H](C(=O)OC)[C@]2(C)CC[C@H]3C(=O)O[C@H](c4ccoc4)C[C@]3(C)[C@H]2C1=O | – | 0.00075 µM | 0.0016 µM | –
12 | COC(=O)[C@@H]1C[C@H](N(C)C)C(=O)[C@H]2[C@@]1(C)CC[C@H]1C(=O)O[C@H](c3ccoc3)C[C@]21C | 110% | 0.24 µM | 0.168 µM | –
13 | CC(=O)O[C@H]1C[C@@H](CN(C)C)[C@]2(C)CC(=O)[C@@H]3CO[C@H](c4ccoc4)CC3(C)[C@H]2C1=O (stereo partly drawn) | – | – | > 10 µM | –
14 | CC(=O)O[C@H]1C[C@@H](CN(C)C)[C@]2(C)CC(=O)[C@H]3CO[C@H](c4ccoc4)CC3(C)[C@H]2C1=O (stereo partly drawn) | – | – | > 10 µM | –
15 | CCNC(=O)[C@@H]1C[C@H](OC(C)=O)C(=O)[C@@H]2[C@@]3(C)C[C@@H](c4ccoc4)OC(=O)[C@H]3CC[C@]21C | – | – | > 10 µM | –
16 | COC(=O)[C@@H]1C[C@@H](N)C(=O)[C@H]2[C@@]1(C)CC[C@H]1C(=O)O[C@H](c3ccoc3)C[C@]21C | 84% | 1.37 µM | 0.223 µM | –
17 | CC(=O)O[C@H]1C[C@@H](CO)[C@]2(C)CC(=O)[C@H]3CO[C@H](c4ccoc4)CC3(C)[C@H]2C1=O (stereo partly drawn) | – | – | 1 µM | 68%
18 | CCNC[C@@H]1C[C@H](OC(C)=O)C(=O)[C@@H]2C3(C)C[C@@H](c4ccoc4)OC[C@@H]3C(=O)C[C@@]12C (stereo partly drawn) | – | – | > 10 µM | –
19 | CCC(=O)N(C)[C@@H]1C[C@@H](C(=O)OC)[C@]2(C)CC[C@H]3C(=O)O[C@H](c4ccoc4)C[C@]3(C)[C@H]2C1=O | – | 0.0126 µM | 0.0069 µM | –

Row | SMILES | Efficacy [1] | EC50 [2] | Ki [3] | Efficacy [4]
20 | CCC(=O)N(CC)[C@H]1C[C@@H](C(=O)OC)[C@]2(C)CC[C@H]3C(=O)O[C@H](c4ccoc4)C[C@]3(C)[C@H]2C1=O | 100% | 0.0372 µM | 0.0381 µM | –
21 | CCN[C@H]1C[C@@H](C(=O)OC)[C@]2(C)CC[C@H]3C(=O)O[C@H](c4ccoc4)C[C@]3(C)[C@H]2C1=O | – | 0.0728 µM | 0.0652 µM | –
22 | CNC[C@@H]1C[C@H](OC(C)=O)C(=O)[C@@H]2C3(C)C[C@@H](c4ccoc4)OC[C@@H]3C(=O)C[C@@]12C (stereo partly drawn) | – | – | > 10 µM | –
23 | CC(=O)O[C@H]1C[C@@H](CO)[C@]2(C)CC(=O)[C@@H]3CO[C@H](c4ccoc4)CC3(C)[C@H]2C1=O (stereo partly drawn) | – | – | > 10 µM | –
24 | CCC(=O)N(CC)[C@@H]1C[C@@H](C(=O)OC)[C@]2(C)CC[C@H]3C(=O)O[C@H](c4ccoc4)C[C@]3(C)[C@H]2C1=O | 96% | 0.857 µM | 0.376 µM | –
25 | CC(=O)O[C@H]1C[C@@H](C(=O)N(C)C)[C@]2(C)CC[C@H]3C(=O)O[C@H](c4ccoc4)C[C@]3(C)[C@H]2C1=O | – | – | > 10 µM | –
26 | CNC(=O)[C@@H]1C[C@H](OC(C)=O)C(=O)[C@H]2[C@@]1(C)CC[C@H]1C(=O)O[C@H](c3ccoc3)C[C@]21C | – | – | 1.39 µM | 71%
27 | CC(=O)O[C@H]1C[C@@H](C(=O)N(C)C)[C@]2(C)CC[C@@H]3C(=O)O[C@H](c4ccoc4)C[C@]3(C)[C@H]2C1=O | – | – | > 10 µM | –
28 | CNC[C@@H]1C[C@H](OC(C)=O)C(=O)[C@@H]2C3(C)C[C@@H](c4ccoc4)OC[C@H]3C(=O)C[C@@]12C (stereo partly drawn) | – | – | > 10 µM | –
29 | CCO[C@@H]1C[C@@H](C(=O)OC)[C@]2(C)CC[C@H]3C(=O)O[C@H](c4ccoc4)C[C@]3(C)[C@H]2C1=O | – | – | > 10 µM | –
30 | CCC(=O)N[C@H]1C[C@@H](C(=O)OC)[C@]2(C)CC[C@H]3C(=O)O[C@H](c4ccoc4)C[C@]3(C)[C@H]2C1=O | 109% | 0.444 µM | 0.374 µM | –
31 | CCN(C(C)=O)[C@@H]1C[C@@H](C(=O)OC)[C@]2(C)CC[C@H]3C(=O)O[C@H](c4ccoc4)C[C@]3(C)[C@H]2C1=O | 95% | 0.641 µM | 0.24 µM | –
32 | CCC(=O)O[C@@H]1C[C@@H](C(=O)OC)[C@]2(C)CC[C@H]3C(=O)O[C@H](c4ccoc4)C[C@]3(C)[C@H]2C1=O | – | – | 0.641 µM | –
33 | COC(=O)[C@@H]1C[C@@H](OC)C(=O)[C@H]2[C@@]1(C)CC[C@H]1C(=O)O[C@H](c3ccoc3)C[C@]21C | – | – | > 10 µM | –
34 | CNC(=O)[C@@H]1C[C@H](OC(C)=O)C(=O)[C@@H]2[C@@]3(C)C[C@@H](c4ccoc4)OC(=O)[C@H]3CC[C@]21C | – | – | > 1 µM | –
35 | COC(=O)[C@@H]1C[C@H](OC(C)=O)C(=O)[C@@H]2[C@@]3(C)C[C@@H](c4ccoc4)OC(=O)[C@H]3CC[C@]21C | 88% | – | – | –
36 | CCCC(=O)O[C@@H]1C[C@@H](C(=O)OC)[C@]2(C)CC[C@H]3C(=O)O[C@H](c4ccoc4)C[C@]3(C)[C@H]2C1=O | – | – | 0.665 µM | –
37 | COC(=O)[C@@H]1C[C@@H](NC(C)C)C(=O)[C@H]2[C@@]1(C)CC[C@H]1C(=O)O[C@H](c3ccoc3)C[C@]21C | – | 0.0072 µM | 0.0023 µM | –
38 | COC(=O)[C@@H]1C[C@H](NC(C)C)C(=O)[C@H]2[C@@]1(C)CC[C@H]1C(=O)O[C@H](c3ccoc3)C[C@]21C | – | 0.0189 µM | 0.0176 µM | –
